According to PubChem BioAssay AID871 (The Scripps Research Institute Molecular Screening Center, 2007):
Out of some 190,000 compounds screened, about 1,800 (0.95%) were called active.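 Rule for the calls: active = activation above the screen-wide mean of compound activation plus 3 SD (cut at about 130% in these data); inactive = the rest.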 Many of the other results were omitted from the sample, so actives are more common in it than they were.

test: enhancers of STAT3 transcriptional signaling – U3A cells, luciferase, luminescence, MLSCN library, primary screen (AID 871); details: IL-6 STAT3-luciferase reporter, at 5.6 µM, active compounds read high, 100% = signal with IL-6 EC80 alone;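 note: 0% = background luminescence of wells with medium and substrate only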
In short: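 system = STAT3-luciferase reporter U3A cells | reagent = IL-6 stimulus at 33 ng/mL final | timing = 1 h compound pre-exposure, 6 h IL-6 stimulation, 37 °C | measured by = luminescence | evaluation = % activation versus median of IL-6-stimulated wells | control set = IL-6-only wells as 100% reference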

| SMILES | activation (% of control) |
| --- | --- |
| Cc1ccc(OCc2nnc(SC3CCc4ccccc4C3=O)n2C)cc1 (stereo not drawn) | 144% (active) |
| COc1ccccc1NC(=O)CCCc1c[nH]c2ccccc12 | 88.8% (inactive) |
| C=CCn1c(-c2ccccc2OCC)n[nH]c1=S | 158% (active) |
| CC(=O)n1c(C=Nc2ccccc2)c(O)c2ccccc21 | 134% (active) |
| O=C(COC(=O)c1ccccc1)Nc1cccc(S(=O)(=O)N2CCOCC2)c1 | 101% (inactive) |
| Cc1ccc(Cl)cc1NC(=S)N(CCN(C)C)Cc1cccs1 | 96.1% (inactive) |
| O=C(/C(=C/c1cccc(Cl)c1)c1nc2ccccc2[nH]1)c1ccccc1 | 98.5% (inactive) |
| C#CCCCc1nc2ccccc2c(=O)n1N | 96.4% (inactive) |
| CC(=O)Nc1cccc(NC(=O)c2c(-c3ccccc3)noc2C)c1 | 88.8% (inactive) |
| COc1ccc(C2C(C(C)=O)=C(O)C(=O)N2CCc2c[nH]c3ccccc23)cc1 (stereo not drawn) | 108% (inactive) |
| O=C(NC(Cc1c[nH]c2ccccc12)C(=O)O)/C(=C/c1ccco1)NC(=O)c1ccccc1 (stereo not drawn) | 107% (inactive) |
| O=C(CN1CCc2ccccc21)NC(c1ccccc1)c1ccccc1 | 103% (inactive) |
| Cc1cc(O)cc(O)c1C(=O)Cc1cnn(-c2ccccc2)c1 | 92.8% (inactive) |
| CCCC(=O)N=c1sc2cccc(F)c2n1C | 113% (inactive) |
| Oc1cccc2ccc(/C=C/c3ccc(Br)s3)nc12 | 146% (active) |
| CC(C)(C)C(=O)N(Cc1ccccc1)c1ccccn1 | 106% (inactive) |
| Cc1ccc(Cn2c(C)nc3c(c2=O)c2nc4ccccc4nc2n3Cc2ccco2)cc1 | 107% (inactive) |
| CCOC(=O)C1CCN(c2ncnc3c2c(-c2ccccc2)cn3-c2ccc(C)cc2)CC1 | 102% (inactive) |
| CCCC(C)C(=O)OCC(=O)Nc1c(Br)cc(C)cc1Br (stereo not drawn) | 102% (inactive) |
| CCOC(=O)N1CCN(CCC(=O)Nc2cc(OC)ccc2OC)CC1 | 111% (inactive) |
| CCOC(=O)c1ccccc1NC(=S)N1CCC(C(N)=O)CC1 | 98.2% (inactive) |
| C/C(=C\c1ccco1)CN1CCC(N2CCC(C(=O)N3CCOCC3)CC2)CC1 | 110% (inactive) |
| Cn1c(=NC(=O)C2CC2)sc2cc(F)cc(F)c21 | 135% (active) |
| CCOC(=O)C1CCN(C(=O)c2oc3ccc(S(=O)(=O)N4CCCCCC4)cc3c2C)CC1 | 89.9% (inactive) |
| COc1cccc(NC(=O)C(Sc2nnnn2C)c2ccccc2)c1 (stereo not drawn) | 88.9% (inactive) |

| SMILES | activation (% of control) |
| --- | --- |
| Oc1oc(-c2ccccc2Br)nc1/C=N/c1ccccn1 | 107% (inactive) |
| Cc1nc(N=C(N)N)nc2c(C)cccc12 | 168% (active) |
| O=C(O/N=C(/c1ccccc1)c1ccncc1)c1ccccc1[N+](=O)[O-] | 113% (inactive) |
| COc1ccc2c(c1)CCc1cn3ncc(C#N)c3nc1-2 | 100% (inactive) |
| O=C(CSc1ccccn1)Nc1nc2c(ccc3ccccc32)s1 | 103% (inactive) |
| COc1ncnc2sc3c(c12)CCCC3 | 104% (inactive) |
| Cc1ccccc1OCCOc1ccc([N+](=O)[O-])cc1/C=N/n1cnnc1 | 111% (inactive) |
| Cc1ccc(NC(=O)c2cc([N+](=O)[O-])ccc2Cl)c(O)c1 | 138% (active) |
| C/C(=N\c1nc2ccccc2n1C)c1cc(Cl)ccc1O | 137% (active) |
| OC(COc1ccc2ccccc2c1)CN1CCOCC1 (stereo not drawn) | 159% (active) |
| Cn1nc(-c2ccc(Cl)cc2)c2cc(C(=O)NCc3ccco3)sc21 | 158% (active) |
| COc1ccc(C(=O)ON=C2c3ccccc3-c3ccccc32)cc1OC | 107% (inactive) |
| COc1ccc(/C=C(\NC(=O)c2ccc(OCC(C)C)cc2)C(=O)OCc2ccco2)cc1 | 111% (inactive) |
| CCOC(=O)C1C(c2ccc(Cl)cc2)NC(=S)NC1(O)C(F)(F)F (stereo not drawn) | 98.2% (inactive) |
| CCCCOc1ccc(NC(=O)[C@@H]2CCCN2C(=O)C2CCN(S(=O)(=O)c3ccc(C)cc3)CC2)cc1 | 102% (inactive) |
| CCc1ccc2ncc(C(=O)c3ccccc3)c(N3CCOCC3)c2c1 | 110% (inactive) |
| Cc1ccc(C(=O)Nc2cccc3ncccc23)cc1[N+](=O)[O-] | 94.5% (inactive) |
| Cn1cccc1C(=O)Nc1nccs1 | 140% (active) |
| COc1ccccc1-c1nnc(NC(=O)c2ccc3ncsc3c2)o1 | 146% (active) |
| O=C(CN1CCN(c2ccc(Cl)cc2)CC1)NCc1cccs1 | 99% (inactive) |
| COc1cc(NS(=O)(=O)c2ccc(N/C=C(\C=O)c3nc4cc(Cl)ccc4o3)cc2)nc(OC)n1 | 159% (active) |
| COc1ccc(-c2c3c(=O)n(C)c(=O)n(C)c3cn2NC(C)=O)cc1 | 109% (inactive) |
| COc1ccc(NS(=O)(=O)c2ccc(O)c(C(=O)OCC(=O)NC3CCCCC3)c2)cc1 | 102% (inactive) |
| C=CCOc1ccc(/C=N/NC(=O)C(C)Sc2ccccn2)cc1OCC (stereo not drawn) | 106% (inactive) |
| CCCn1c(C)cc(/C=C(\C#N)C(=O)OCC(=O)Nc2cc(OC)c(OC)c(OC)c2)c1C | 103% (inactive) |

| SMILES | activation (% of control) |
| --- | --- |
| CCN1CCN(c2ccc(NC(=O)c3cnccn3)cc2)CC1 | 100% (inactive) |
| CN1CCN(c2ccc(S(=O)(=O)Nc3ccccc3)cc2[N+](=O)[O-])CC1 | 79.1% (inactive) |
| COC(=O)c1[nH]c2cccc(C)c2c1NC(=O)CN1CCCc2ccccc21 | 140% (active) |
| COc1cc(C(=O)Nc2nccs2)cc(OC)c1OC | 81% (inactive) |
| Cc1c(C(=O)CN2CCOCC2)[nH]c2ccccc12 | 121% (inactive) |
| O=C(O)CS/C(=C\c1ccc(F)cc1)c1nc2ccccc2s1 | 136% (active) |
| CC(=O)NCCC(=O)Nc1cc(S(=O)(=O)N2CCOCC2)ccc1N1CCOCC1 | 105% (inactive) |
| O=C(Nc1nnc(C2CC2)s1)C1=NN(C2CCS(=O)(=O)C2)C(=O)CC1 (stereo not drawn) | 103% (inactive) |
| Cc1ccc(O)c(CNc2nc3ccccc3n2C)c1 | 102% (inactive) |
| Cc1c(N=Nc2ccc(N(C)C)cc2)c(=O)n(-c2ccccc2)n1C | 115% (inactive) |
| O=C(CNS(=O)(=O)c1ccccc1)NCC(=O)OCc1ccccc1F | 108% (inactive) |
| C#CCSc1nnc(-c2sc3ccccc3c2Cl)o1 | 125% (inactive) |
| Cn1nnnc1NCc1ccc(Cl)c(Cl)c1 | 101% (inactive) |
| O=C(COc1ccccc1)Nc1ccc(N2CCN(C(=O)c3cccs3)CC2)cc1 | 93.1% (inactive) |
| CC(C)(C)c1ccc(NC(=O)COC(=O)CCc2nc3ccccc3c(=O)[nH]2)cc1 | 95.4% (inactive) |
| OC(COc1ccc2ccccc2c1)Cn1cncn1 (stereo not drawn) | 97.5% (inactive) |
| O=C(COc1ccccc1Cl)Nc1ccc(C(=O)c2ccc(C(=O)O)cc2)cc1 | 85.3% (inactive) |
| COC(=O)c1ccc(CSc2nc3ccccc3c(=O)n2-c2cccc(OC)c2)o1 | 101% (inactive) |
| O=C(c1cn2ccccc2n1)N1CCc2c([nH]c3ccccc23)C1c1ccccn1 (stereo not drawn) | 105% (inactive) |
| COc1cccc(NC(=S)NCc2ccccn2)c1 | 106% (inactive) |
| O=Cc1ccc(OCc2cn3ccccc3n2)cc1 | 101% (inactive) |
| O=C(CC1SCCNC1=O)Nc1ccc(Cl)cc1 (stereo not drawn) | 105% (inactive) |
| c1ccc(C2c3[nH]c4ccccc4c3CCN2Cc2cccn2-c2cccnc2)nc1 (stereo not drawn) | 94% (inactive) |
